# Published values gathered from unrelated publications.
# Mode: inhibitor
# VCP: Transitional endoplasmic reticulum ATPase (VCP, Homo sapiens, UniProt P55072)
# HDAC4: Histone deacetylase 4 (HDAC4, Homo sapiens, UniProt P56524)
# BLK: Tyrosine-protein kinase Blk (BLK, Homo sapiens, UniProt P51451)
# P4HB: Protein disulfide-isomerase (P4HB, Homo sapiens, UniProt P07237)
# SLC2A9: Solute carrier family 2, facilitated glucose transporter member 9 (SLC2A9, Homo sapiens, UniProt Q9NRM0)
# SLCO1B3 M233I: Solute carrier organic anion transporter family member 1B3 (SLCO1B3, Homo sapiens, UniProt Q9NPD5, M233I)
Compound,target,read-out,technique,time,setting,IC50 [nM]
Cc1c(C(N)=O)c2ccccc2n1-c1nc2c(c(NCc3ccccc3)n1)CCCN2,VCP,enzyme activity,ADP detection,,,393
CC1(C)NC(=O)N(c2ccc([N+](=O)[O-])c(C(F)(F)F)c2)C1=O,"Aldo-keto reductase family 1 member C3 (AKR1C3, Homo sapiens, UniProt P42330)",enzyme activity,,,,5000
COc1ccc(N(Cc2csc(-c3ccc(Br)cc3)n2)C(=O)CCCCCC(=O)NO)cc1,HDAC4,enzyme activity,,,,> 10000
O=C(NO)c1ccc(Cn2cnc3c(Nc4ccc(Cl)cc4)ncnc32)cc1,HDAC4,enzyme activity,,,,3110
Cc1cc2c(C(N)=O)cccc2n1-c1nc2c(c(NCc3ccccc3O)n1)CCCN2,VCP,enzyme activity,ADP detection,,,53
C[C@H]1CN(C2COC2)CCN1c1ccc(Nc2cc(-c3ccnc(N4CCn5c(cc6c5CC(C)(C)C6)C4=O)c3CO)cn(C)c2=O)nc1,BLK,enzyme activity,,,,> 5000
COc1ccc(N(Cc2nc(-c3ccc(F)cc3)cs2)C(=O)CCCCCC(=O)NO)cc1,HDAC4,enzyme activity,,,,> 10000
CONC(=O)c1c(C)n(-c2nc3c(c(NCc4ccccc4)n2)CCCN3)c2ccccc12,VCP,enzyme activity,ADP detection,,,1640
O=C(O[C@@H]1[C@@H](O)[C@H](Oc2cc(O)c3c(c2)O[C@H](c2ccccc2)CC3=O)O[C@@H]2COC(=O)c3cc(O)c(O)c(O)c3-c3c(cc(O)c(O)c3O)C(=O)O[C@@H]12)c1cc(O)c(O)c(O)c1,P4HB,enzyme activity,fluorescence,,,1500
CCc1oc2cc(F)c(F)cc2c1C(=O)c1cc(Br)c(O)c(Br)c1,SLC2A9,transporter uptake,,,oocytes,17400
CN(Cc1cnc2nc(N)nc(N)c2n1)c1ccc(C(=O)N[C@@H](CCC(=O)O)C(=O)O)cc1,"Solute carrier organic anion transporter family member 1B3 (SLCO1B3, Homo sapiens, UniProt Q9NPD5)",transporter uptake,radiometric,2 min,,498
Clc1ccc(Nc2ccncc2)cc1Cl,"G/T mismatch-specific thymine DNA glycosylase (TDG, Homo sapiens, UniProt Q13569)",enzyme activity,,,,> 99000
CCN(CCO)CCCC(C)Nc1ccnc2cc(Cl)ccc12 (centres unmarked),"Procathepsin L (CTSL, Homo sapiens, UniProt P07711)",enzyme activity,fluorescence,,,234000
Cc1cc2c(C(N)=O)cccc2n1-c1nc2c(c(NCc3ccccn3)n1)CCCN2,VCP,enzyme activity,ADP detection,,,115
O=c1c(O)cc([C@H]2Oc3cc(O)cc(O)c3C[C@H]2O)cc2c([C@H]3Oc4cc(O)cc(O)c4C[C@H]3O)cc(O)c(O)c12,P4HB,enzyme activity,fluorescence,,,> 500000
Cc1cc2c(C(=O)O)cccc2n1-c1nc2c(c(NCc3ccccc3)n1)CCCN2,VCP,enzyme activity,ADP detection,,,32
C=CC(=O)Nc1cccc(Oc2nc(Nc3ccc(N4CCN(C)CC4)cc3)nc3ccoc23)c1,BLK,enzyme activity,,,,< 0.254
CCc1oc2ccccc2c1C(=O)c1cc(Br)c(O)c(Br)c1,SLC2A9,transporter uptake,,,oocytes,87600
CC(C)n1c(/C=C/C(O)CC(O)CC(=O)O)c(-c2ccc(F)cc2)c2ccccc21 (centres unmarked),SLCO1B3 M233I,transporter uptake,radiometric,2 min,,11000
CC#CC(=O)N1CC[C@@H](n2c(=O)n(-c3ccc(Oc4ccccc4)cc3)c3c(N)ncnc32)C1,BLK,enzyme activity,,,,793
N=C(N)c1ccc(OCCCCCOc2ccc(C(=N)N)cc2)cc1,"Coagulation factor XIII A chain (F13A1, Homo sapiens, UniProt P00488)",enzyme activity,fluorescence,,,> 50000
Cc1cc2c(C(N)=O)nccc2n1-c1nc2c(c(NCc3ccccc3)n1)CCCN2,VCP,enzyme activity,ADP detection,,,121
CC(=O)O[C@H]1C(=O)[C@@]2(C)[C@H]([C@H](OC(=O)c3ccccc3)[C@]3(O)C[C@H](OC(=O)[C@H](O)[C@@H](NC(=O)c4ccccc4)c4ccccc4)C(C)=C1C3(C)C)[C@]1(OC(C)=O)CO[C@@H]1C[C@@H]2O,SLCO1B3 M233I,transporter uptake,radiometric,2 min,,> 100000
Cc1cc2c(C(N)=O)cccc2n1-c1nc(NCc2ccccc2)c2c(n1)NC(C)CC2 (centres unmarked),VCP,enzyme activity,ADP detection,,,39
O=C1C[C@@H](c2ccccc2)Oc2cc(O)cc(O)c21,P4HB,enzyme activity,fluorescence,,,> 500000
COc1cccc2c1C(=O)c1c(O)c3c(c(O)c1C2=O)C[C@@](O)(C(=O)CO)C[C@@H]3O[C@H]1C[C@H](N)[C@H](O)[C@H](C)O1,SLCO1B3 M233I,transporter uptake,radiometric,2 min,,> 100000
